Screening results from PubChem.
In the library only some 2.4% were active in any assay of this set; here they are far more common.
MC4R ag barr: activates human MC4R beta-arrestin recruitment; activation, % at 8.9 µM; P32245; U2OS MC4R beta-arrestin complementation, luminescence; percent of melanotan II response, DMSO zero; 360,000 compounds, 0.98% hits; AID 540308;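 active = activation above a per-plate cutoff, the mean activation of sample wells on that plate plus 3 SD, cut at about 8% in these data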
OPRM1-OPRD1 inv: mu-delta opioid heterodimer inverse agonism. AID 504357. cell-based MOR-DOR heterodimer luminescence. 340,000 compounds, 0.21% hits. P35372+P41143. inhibition, % at 9.3 µM; in the data active = inhibition above about 22%, passing the limit was not always enough
Target sequence (P35372 whole entry, looked up): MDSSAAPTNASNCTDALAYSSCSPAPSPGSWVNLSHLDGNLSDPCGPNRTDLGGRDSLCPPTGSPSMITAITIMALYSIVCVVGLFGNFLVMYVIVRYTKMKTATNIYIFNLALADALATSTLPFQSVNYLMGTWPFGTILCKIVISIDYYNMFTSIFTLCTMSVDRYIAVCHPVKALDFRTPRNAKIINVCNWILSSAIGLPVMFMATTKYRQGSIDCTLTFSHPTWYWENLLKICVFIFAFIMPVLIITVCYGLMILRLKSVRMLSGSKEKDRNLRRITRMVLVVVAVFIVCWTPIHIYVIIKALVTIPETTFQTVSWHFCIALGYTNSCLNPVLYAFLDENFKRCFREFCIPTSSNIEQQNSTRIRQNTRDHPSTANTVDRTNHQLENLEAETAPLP
Target sequence (P41143 whole entry, looked up): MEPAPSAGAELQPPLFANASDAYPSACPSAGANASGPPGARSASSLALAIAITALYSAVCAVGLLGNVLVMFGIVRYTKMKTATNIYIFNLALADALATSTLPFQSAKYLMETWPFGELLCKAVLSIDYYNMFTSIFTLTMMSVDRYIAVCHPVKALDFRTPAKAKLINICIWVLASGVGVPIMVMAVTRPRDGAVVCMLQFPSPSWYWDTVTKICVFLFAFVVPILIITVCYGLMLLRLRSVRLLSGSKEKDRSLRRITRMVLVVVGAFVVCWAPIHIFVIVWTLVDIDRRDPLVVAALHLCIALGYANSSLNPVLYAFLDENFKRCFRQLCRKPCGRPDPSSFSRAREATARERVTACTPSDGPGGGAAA
OPRM1-OPRD1 ag: agonists of human mu-delta opioid receptor heterodimerization. cells, OPRM1-OPRD1 heterodimerization, luminescence. 340,000 compounds, 0.3% hits. P35372+P41143. activation, % at 9.3 µM. AID 504326; in the data active = activation above about 18%
MC4R antag cAMP: antagonists of human melanocortin 4 receptor (MC4R); inhibition, % at 6.5 µM; MC4R-expressing cells, MTII-stimulated cAMP, LANCE TR-FRET; 360,000 compounds, 0.48% hits;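 active = inhibition above its plate's cutoff, the mean of tested wells on that plate plus 3 SD, cut at about 29% in these data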
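Assay system: U2OS cells stably expressing human melanocortin 4 receptor (MC4R) / Dosing: 6.5 µM / Timing: compound 30 min, challenge 1 h, detection 1 h / Measured by: Eu-cAMP/anti-cAMP TR-FRET, emission 671 nm / Replicates: singlicate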
HTR5A ag: counter-screen for OPRM1-OPRD1 agonists: human HTR5A agonism; P47898; HTR5A agonist assay, luminescence, cell-based; activation, % at 9.3 µM; 340,000 compounds, 0.61% hits; in the data active = activation mostly above about 9.5%, no sharp cut-off; inactive = mostly below about 7.6%
HTR5A inv ag: counter-screen for OPRM1-OPRD1 inverse agonists: human HTR5A inverse agonism. inhibition, % at 9.3 µM. P47898. 340,000 compounds, 0.083% hits. HTR5A cell line, luminescence; in the data active = inhibition mostly above about 23%, no sharp cut-off; inactive = mostly below about 18%
MC4R barr conf: human MC4R beta-arrestin agonism confirmation | shares compounds with MC4R ag barr | AID 602192 | 2,400 compounds, 31% hits | U2OS MC4R beta-arrestin recruitment, luminescence; scaled DMSO 0%, Melanotan II 100% | activation, % at 8.9 µM;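 active = mean activation across replicates above the hit cutoff set in the earlier primary screen, cut at about 8% in these data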
MOR-DOR barr ag: activates mu-delta opioid heterodimer, MC4R agonist counter-screen. shares compounds with MC4R ag barr. U2OS PathHunter beta-arrestin, beta-gal luminescence; percent of deltorphin B response, DMSO zero. activation, % at 9.2 µM. 2,400 compounds, 5.8% hits;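 active = mean activation across replicates exceeds the hit threshold derived in the earlier primary screen, cut at about 18% in these data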
A number is an active result; n = inactive; x = no result given.

SMILES | MC4R ag barr | OPRM1-OPRD1 inv | OPRM1-OPRD1 ag | MC4R antag cAMP | HTR5A ag | HTR5A inv ag | MC4R barr conf | MOR-DOR barr ag
COc1cc(C(=O)Nc2nnc(-c3sccc3C)s2)cc(OC)c1OC | 12 | n | n | n | n | n | 23 | n
CCOC(=O)N1CCN(S(=O)(=O)c2c(C(=O)N3CCCCC3)c(C)n(C)c2C)CC1 | n | n | n | n | n | n | x | x
Cc1ccccc1CNc1ccc(C(CC(N)=O)NC(=O)c2ccc(Br)cc2)cc1[N+](=O)[O-] (stereo unspecified) | 16 | n | n | n | n | n | n | n
Cc1noc(C)c1COc1ccc(C(=O)OCC(=O)Nc2ccc3ccccc3c2)cc1 | n | n | n | n | n | n | x | x
COc1ccc(OC)c(NC(=O)Nc2nc(C(N)CCc3ccccc3)cs2)c1 (stereo unspecified) | 11 | x | x | n | x | x | 36 | 20
CCCNC(=O)C1(C)CCN(C(=O)c2ccc3sccc3c2)C1 (stereo unspecified) | n | x | x | n | x | x | x | x
C=CCc1cccc(/C=N/NC(=O)CCCNc2ccc(C)cc2)c1O | 16 | n | n | n | n | n | n | n
O=C(NC(Cc1ccc(O)cc1)C(=O)O)c1ccco1 (stereo unspecified) | n | n | n | n | n | n | x | x
NC(=O)CC[C@H](NC(=O)[C@H](Cc1ccccc1)n1c(=O)[nH]c2ccccc2c1=O)C(=O)N1CCC[C@H]1C(=O)O | n | n | n | n | n | n | x | x
O=C1[C@H]2[C@H](C=CC[C@H]2C(=O)N2CCN(c3ccccc3)CC2)CCN1Cc1ccc(Cl)c(Cl)c1 | 69 | n | n | n | n | n | 15 | n
Cc1cc(NC(=O)CCN2C(=O)/C(=C/c3ccccc3Cl)SC2=S)no1 | 16 | n | n | n | n | n | n | n
CCOC(=O)c1ccc(N=c2sc(C(=O)OC)cc(=O)n2CCCN2CCOCC2)cc1 | n | n | n | n | n | n | x | x
Cc1c(-c2ccccc2)nc(N)c(C#N)c1-c1ccco1 | 12 | n | n | n | n | n | n | n
Cc1nc2c(sc(=S)n2Cc2ccco2)c(=O)n1CC(=O)Nc1cc(F)ccc1F | 12 | n | n | n | n | n | n | n
O=C(Nc1ccc2c(c1)OCO2)c1cc(-c2cccc(O)c2)on1 | n | n | n | n | n | n | x | x
Cc1cccc(C)c1NC(=O)CSc1nc(-c2ccco2)cc(C(F)(F)F)n1 | n | n | n | n | n | n | x | x
Cc1ccccc1OCc1nc2ccccc2c(=O)n1/N=C/c1c[nH]c2ccccc12 | 29 | n | n | n | n | n | n | n
Cc1ccc(NC(=O)C2CCC(N3C(=O)C4CCCCC4C3=O)CC2)cc1 (stereo unspecified) | n | n | n | n | n | n | x | x
CCc1ccc(N(C(=O)c2snc(C(N)=O)c2N)C(C(=O)NC2CCCC2)c2ccco2)cc1 (stereo unspecified) | n | n | n | n | n | n | x | x
COc1ccc(C(=O)N/C(=C\c2cn(S(=O)(=O)N(C)C)c3ccccc23)C(=O)N2CCOCC2)cc1 | n | n | n | n | n | n | x | x
O=C(NCC1CCN(Cc2ccccc2F)CC1)Nc1ccccc1F | n | n | n | n | n | n | x | x
COc1ccc(CCNC(=O)CSCc2ccc([N+](=O)[O-])cc2)cc1 | n | n | n | n | n | n | x | x
COc1cc(/C=C2/SC(=NCc3ccccc3)N(Cc3ccccc3)C2=O)ccc1O | n | n | n | n | n | n | x | x
Cc1ccccc1OCC(=O)Nc1cccc2nsnc12 | 11 | n | n | n | n | n | n | n
CC(=O)Nc1ccc(NC(=O)C/C(C)=N/NC(=O)COc2cc(C)c(Br)cc2Br)cc1 | n | n | n | n | n | n | x | x
SMILES | MC4R ag barr | OPRM1-OPRD1 inv | OPRM1-OPRD1 ag | MC4R antag cAMP | HTR5A ag | HTR5A inv ag | MC4R barr conf | MOR-DOR barr ag
NC(Cc1ccc(Cl)cc1)c1csc(NC(=O)Nc2ccccc2)n1 (stereo unspecified) | 20 | x | x | n | x | x | 22 | n
COc1cc2c(c(OC)c1OC)-c1c(cc3c(c1OC)OCO3)C1OC2[C@@H](C)[C@H]1C (stereo partly specified) | n | n | n | n | n | n | x | x
COC(=O)c1sccc1N/N=C/c1cccc(OC)c1O | 14 | n | n | n | n | n | n | n
Cc1ccc(/C=C/C(=O)Nc2cc(C)on2)cc1 | 19 | n | n | n | n | n | n | n
CCC1(CC)C(=O)N(C)C(=O)NC1=Nc1ccc(OC)cc1 | n | n | n | n | n | n | x | x
Cc1cccc(NC(=O)C(=O)NCC2CCCO2)c1 (stereo unspecified) | n | n | n | n | n | n | x | x
COc1ccc(C(C)=O)cc1COC(=O)c1c(C)noc1C | n | n | n | n | n | n | x | x
Cc1cccc(Nc2nnc(SCC(=O)NC(=O)Nc3ccc4c(c3)OCCO4)s2)c1 | 22 | n | n | n | n | n | 11 | n
COc1ccc(OCCn2cc(/C=C(\C#N)C(=O)NCc3ccco3)c3ccccc32)cc1 | 50 | n | n | n | n | n | 52 | 30
COc1ccc2nc(C)cc(SCC(=O)N/N=C/c3cccc4ccccc34)c2c1 | 18.8 | n | n | n | n | n | n | n
Cc1cc(NC(=O)CSc2nc3c(c(=O)n(C)c(=O)n3C)n2C(C)C)no1 | 16 | n | n | n | n | n | n | n
CCN(CC)CCN(C(=O)CCS(=O)(=O)c1ccccc1)c1nc2c(C)cc(C)cc2s1 | 12.0 | n | n | n | 12.6 | n | n | n
N#CC1(NC(=O)CN2C(=O)NC3(CCCCCC3)C2=O)CCCCC1 | n | n | n | n | n | n | x | x
CCOc1ccc(-c2n[nH]c(C)c2Oc2ccccc2OC)c(O)c1 | 11.7 | n | n | n | n | n | n | n
Cc1ccc(-c2[nH]ncc2/C=N/n2c(COc3ccccc3C)nc3ccccc3c2=O)cc1 | 19 | n | n | n | n | n | n | n
COc1ccc(-c2cc(NC=O)c3ncc(-c4cnn(C)c4)n3c2)cc1 | 14 | x | x | n | x | x | 9.6 | n
C=CCn1c(SCC(=O)Nc2ccc(OC)cc2)nc2ccccc2c1=O | 15 | n | n | n | n | n | n | n
O=C(Nc1ccc(Br)cc1)c1ccc(CSC2=NCCS2)cc1 | 29 | n | n | n | n | n | n | n
CCCCCCCCCCCCCCCCn1cc[n+](C)c1 | 15 | n | n | n | n | n | 30 | n
Cc1ccc([N+](=O)[O-])cc1NC(=O)c1ccccc1 | n | n | n | n | n | n | x | x
Cc1nn(-c2ccccc2)nc1CNC(=O)C1CCC1 | n | n | n | n | n | n | x | x
CCOCc1nnc(NC(=O)c2cc(OC)c(OC)c(OC)c2)s1 | n | n | n | n | n | n | x | x
C=C(C)COc1ccc(-c2n[nH]c(C)c2Oc2ccccc2OC)c(O)c1 | 11.8 | n | n | n | n | n | n | n
